# Experimental data of several laboratories.
# Lines come from different studies, so protocols differ.
# Read-out: metabolic stability
# Sample: liver microsomes
Structure (SMILES),test system,conditions,microsomal CLint
CCOc1ccc2ccc(=O)oc2c1,mouse,"1 µM, pH 7.4",522 µL/min/mg
CCCOc1cccc(-c2[nH]c3cc(OC)ccc3c(=O)c2C(=O)OCC)c1,female CD-1 mouse,"19.8 µM, pH 7.4",> 15 µL/min/mg
COc1ccc(Nc2nc(-c3ccccn3)nc3ccccc23)cc1,mouse,,158 µL/min/mg
Cc1cc(Nc2ccc(S(F)(F)(F)(F)F)cc2)n2ccnc2n1,mouse,,30 µL/min/mg
N#CC1CCN(c2nc(-c3ccccn3)nc3ccccc23)CC1,mouse,,105 µL/min/mg
Cc1cc(Nc2ccc(C(F)(F)F)cc2)n2nc(C(F)(F)F)nc2n1,mouse,"1 µM, pH 7.4",< 10 µL/min/mg
O=C(C1CCSCC1)N1CC(=O)N2CCc3ccccc3[C@@H]2C1,mouse,"0.1 µM, pH 7.4",324 µL/min/mg
O=C(Nc1ccnc(C(F)(F)F)c1)Nc1cccc2c1OC(F)(F)O2,mouse,,92 µL/min/mg
CCOC(=O)c1c(-c2cccc(Br)c2)[nH]c2cc(OC)c(F)cc2c1=O,female CD-1 mouse,"19.8 µM, pH 7.4",< 4 µL/min/mg
N#CC1CCCN(c2nc(-c3ccccn3)nc3ccccc23)C1 (stereo not shown),mouse,,93 µL/min/mg
CCOC(=O)C1=C(C)N/C(=C/c2cc(C)n(Cc3ccc(C(F)(F)F)cc3)c2C)C1=O,mouse,1 µM,103 µL/min/mg
c1ccc(C2CCN(c3nc(-c4cnn5cccnc45)nc4ccccc34)C2)nc1 (stereo not shown),mouse,,153 µL/min/mg
CC1=C(C(N)=O)C(=O)/C(=C\c2cc(C)n(-c3ccccc3C(F)(F)F)c2C)N1,mouse,1 µM,93 µL/min/mg
Clc1ccc(COc2cncc(-c3cnn(C4CCNCC4)c3)c2)c(Cl)c1,mouse,,28.9 µL/min/mg
FC(F)(F)c1ccccc1-c1nc(N2CCC(c3ccccn3)C2)c2ccccc2n1 (stereo not shown),mouse,,688 µL/min/mg
Cc1cc(Nc2ccc(C(F)(F)F)cc2)n2nc(C(C)(F)F)nc2n1,mouse,"1 µM, pH 7.4",< 10 µL/min/mg
CCN(CC)CCNC(=O)c1c(C)[nH]c(/C=C2\C(=O)Nc3ccc(F)cc32)c1C,mouse,"1 µM, pH 7.4",54 µL/min/mg
Cc1cc(Nc2ccc(S(F)(F)(F)(F)F)cc2)n2nc(C(C)(F)F)nc2n1,mouse,"1 µM, pH 7.4",< 10 µL/min/mg
CCOC(=O)c1c(-c2cccc(Oc3ccccc3)c2)[nH]c2cc(OC)c(F)cc2c1=O,female CD-1 mouse,"19.8 µM, pH 7.4",> 15 µL/min/mg
